Most compounds without a hit are left out; they make up all but 3.7% or so of the library.
hERG rescue – hERG rescue from dofetilide block, primary screen, cell-based, CHO-hERG, FluxOR thallium flux, dofetilide IC70; activation (rescue from dofetilide block), less the hit threshold, % at 10 µM; dofetilide IC70 present; Voltage-gated inwardly rectifying potassium channel KCNH2 (Homo sapiens), Q12809; 310,000 compounds, 0.51% hits; AID 1511, 2009;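 active means activation above the mean of controls blocked by dofetilide plus 5 SD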;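 further: thallium influx through hERG after potassium depolarization seen as dye fluorescence rise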
KCNK3 inh – human KCNK3 channel inhibitors, primary screen, CHO cells, FluxOR thallium flux, B-score; FluxOR fluorescence; hits give low values; B-score at 10 µM; 340,000 compounds, 0.84% hits; Potassium channel subfamily K member 3 (Homo sapiens), O14649;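 active means B-score under library mean minus 4 SD, starting fluorescence ratio at most library mean plus 5 SD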;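 further: more negative B-score means stronger inhibition of thallium flux through KCNK3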
Kir21 inh – inhibitors of mouse Kir2.1 inward-rectifier potassium channel | Inward rectifier potassium channel 2 (Mus musculus), P35561 | HEK293-Kir2.1, FluxOR thallium flux fluorescence; hits give low values | B-score at 10 µM | 310,000 compounds, 0.85% hits | AID 1672, 2009;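 active means fluorescence ratio B-score at or below minus 3 SD of library scores, with starting-brightness B-score within 2 SD, cut at about -4.2 in these data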;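 further: channel flux triggered by added potassium and thallium sulfate stimulus; B-score of peak minus minimum fluorescence over baseline after thallium stimulus; more negative B-score means stronger Kir2.1 block with less thallium influx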
KCNK9 block – KCNK9 potassium channel inhibitors, primary screen, HEK293 cells, thallium flux; AID 488922, 2010; 310,000 compounds, 1.2% hits; B-score at 10 µM; FluxOR thallium flux fluorescence; hits give low values; Potassium channel subfamily K member 9 (Homo sapiens), Q9NPC2;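 active means ratio B-score over 3 SD below the library mean, with starting fluorescence within 5 SD of its mean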;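 further: negative B-score means less thallium flux so channel inhibition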
KCNQ1 act – potentiators or activators of KCNQ1 channel, primary screen, cell-based, thallium flux, high-throughput | Potassium voltage-gated channel subfamily KQT member 1 (Homo sapiens), P51787 | CHO-K1 KCNQ1, thallium flux FluxOR fluorescence; hits give high values | B-score at 10 µM | 310,000 compounds, 0.35% hits | AID 2648, 2010;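 active means fluorescence ratio B-score, a plate-corrected score, at least three library SD, with initial intensity B-score within 5 SD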
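Schedule – 37 °C overnight plating, 90-min dark dye load, 20-min compound pretreatment · System – stable KCNQ1 CHO-K1 line · Probe or stimulus – thallium- and potassium-containing depolarizing buffer · Measured by – kinetic FluxOR fluorescence, 10 s baseline plus 110 s post-stimulus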
KCNQ1 block – inhibitors of human KCNQ1 channel, primary screen, cell-based, thallium flux, high-throughput; CHO-K1 KCNQ1, FluxOR thallium flux fluorescence; hits give high values; B-score at 10 µM; AID 2642, 2010; 310,000 compounds, 1.3% hits; Potassium voltage-gated channel subfamily KQT member 1 (Homo sapiens), P51787;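 active means compounds whose thallium flux B-score, printed positive for inhibition, exceeds three library SD while starting fluorescence stays within three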;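 further: channel opened by potassium depolarization with thallium stimulus after 20 min compound exposure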
KCNQ1 inh valid – KCNQ1 potassium channel inhibitors, confirmation, cell-based, Tl flux, duplicate; inhibition, % at 10 µM; KCNQ1 cell line, FluxOR thallium flux fluorescence; shares compounds with KCNQ1 block; AID 588353, 2011; 1,600 compounds, 93% hits;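 active means primary screen active, with duplicate mean exceeding buffer control mean plus 3 SD of buffer wells, cut at about 28% in these data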;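 further: 0% = buffer control ratio and 100% = XE991 inhibitor control ratio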
CHO KCNQ1 ctr – thallium flux effects in parental CHO cells, counter-screen for KCNQ1 inhibitor project, cell-based, Tl flux; shares compounds with KCNQ1 block; parental CHO-K1, FluxOR thallium flux fluorescence ratio; hits give low values; zero means no signal rise above baseline; fluorescence ratio (Tl flux) at 10 µM; 1,600 compounds, 21% hits; AID 588366, 2011;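 active means mean of duplicate thallium-flux fluorescence ratios in parental host cells more than 5 SD below the buffer control mean, cut at about 0.38 in these data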;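 further: ratio is peak minus minimum fluorescence divided by baseline fluorescence; actives read low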
KCNQ1 ephys val – KCNQ1 channel inhibitors, confirmation, orthogonal assay, cell-based, automated electrophysiology; 490 compounds, 20% hits; KCNQ1-CHO cells, automated patch clamp current; calls only at 10 µM; shares compounds with KCNQ1 block; AID 624120, 2012;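 active means KCNQ1 current drop exceeding 3 SD of negative control wells, seen in both duplicate runs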;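 further: steady state current during a 2 s step from -80 to +40 mV; negative values mean current inhibition and positive values mean potentiation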
KCNQ2 inh – KCNQ2 channel inhibition, selectivity assay for KCNQ1 inhibitor project, cell-based; shares compounds with KCNQ1 block; AID 651746, 2012; KCNQ2 cells, FluxOR thallium flux fluorescence; inhibition, % at 10 µM; 1,600 compounds, 71% hits;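 active means mean percent inhibition of the KCNQ2 thallium signal more than 5 SD above the buffer-only control wells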;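 further: KCNQ2 expressed in CHO cells; 0% = buffer control wells and 100% = XE-991 inhibitor control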
KCNQ1-KCNE1 inh – KCNQ1/KCNE1 channel inhibition, selectivity assay for KCNQ1 inhibitor project, CHO-K1 cells, thallium flux, FluxOR | shares compounds with KCNQ1 block | FluxOR thallium flux fluorescence | inhibition, % at 10 µM | 1,600 compounds, 77% hits | AID 652147, 2013;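 active means mean percent inhibition of duplicate wells above the buffer-only control mean plus 3 SD of those controls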;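 further: 0% = buffer only wells and 100% = XE-991 inhibitor control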
Target sequence (P51787 whole entry, looked up): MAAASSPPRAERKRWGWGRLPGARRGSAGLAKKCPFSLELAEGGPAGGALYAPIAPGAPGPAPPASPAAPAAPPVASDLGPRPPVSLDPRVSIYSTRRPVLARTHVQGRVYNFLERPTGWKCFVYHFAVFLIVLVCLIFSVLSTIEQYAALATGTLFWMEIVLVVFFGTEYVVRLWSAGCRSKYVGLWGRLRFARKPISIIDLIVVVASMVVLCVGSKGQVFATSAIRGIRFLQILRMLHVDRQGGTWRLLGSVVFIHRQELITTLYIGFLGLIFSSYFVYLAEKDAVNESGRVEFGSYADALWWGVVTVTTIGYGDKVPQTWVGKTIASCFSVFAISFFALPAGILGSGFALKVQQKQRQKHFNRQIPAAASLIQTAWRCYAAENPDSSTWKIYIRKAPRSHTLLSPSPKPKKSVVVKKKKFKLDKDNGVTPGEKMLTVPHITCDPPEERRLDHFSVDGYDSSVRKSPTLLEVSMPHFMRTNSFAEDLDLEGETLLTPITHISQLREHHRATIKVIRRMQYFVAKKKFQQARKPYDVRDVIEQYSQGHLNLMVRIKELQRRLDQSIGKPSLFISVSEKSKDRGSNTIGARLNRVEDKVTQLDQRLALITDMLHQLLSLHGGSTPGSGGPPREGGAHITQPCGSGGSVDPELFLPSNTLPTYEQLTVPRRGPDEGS
An asterisk follows results filed as active; i = inactive; . = not tested or not shown; + = active, no number.

SMILES | hERG rescue | KCNK3 inh | Kir21 inh | KCNK9 block | KCNQ1 act | KCNQ1 block | KCNQ1 inh valid | CHO KCNQ1 ctr | KCNQ2 inh | KCNQ1-KCNE1 inh | others
CCN(CC(=O)Nc1ccc(OC)cc1)C(=O)Cc1ccsc1 | . | i | . | . | . | . | . | . | . | .
Cc1cccc(C)c1OCc1cc(C(=O)N2CCC(c3ccncc3)CC2)no1 | -22 | i | -0.01 | i | i | 7* | 113* | 0.52 | 69%* | 35%* | KCNQ1 ephys val=i
CC1CCCC/C1=N/Nc1ccc([N+](=O)[O-])cc1[N+](=O)[O-] (stereo unspecified) | -1 | i | 0.64 | i | i | i | . | . | . | .
O=C(Nc1cccc(F)c1)c1ccc(-c2ccccc2Cl)o1 | -15 | i | -0.3 | i | i | 8* | 161* | 0.31* | 119%* | +
CCc1noc(C)c1C(=O)N1CCCSC1=Nc1ccccc1 | -9 | i | 0.7 | i | i | 8* | 101* | 0.47 | 59%* | 66%* | KCNQ1 ephys val=+
O=C(CCCCC(=O)Nc1ccccc1Cl)Nc1ccccc1Cl | -7 | i | 1.2 | i | i | i | . | . | . | .
O=C(COc1ccc(Br)cc1)NCC1COc2ccccc2O1 (stereo unspecified) | . | i | . | . | . | . | . | . | . | .
COc1ccc(N=C2NC(=O)S/C2=C\c2ccc(N(C)C)cc2)cc1 | -15 | i | -4 | i | i | 7* | 60* | 0.38* | 66%* | 106%*
O=C(/C=C/c1ccccc1[N+](=O)[O-])NC1CCCC1 | -7 | i | 1.4 | i | i | i | . | . | . | .
COc1ccc(S(=O)(=O)Nc2ccc3c(c2)C(=O)N([C@@H](C)CO)C[C@H](C)[C@H](CN(C)S(=O)(=O)c2ccc(F)cc2)O3)cc1 | . | i | . | . | . | . | . | . | . | .
Cc1ccc(-c2csc(NC(=S)NC(=O)c3cccs3)n2)cc1 | -3 | i | 1.8 | i | i | i | . | . | . | .
O=C(Nc1nc2ccc(F)cc2s1)C1CCN(S(=O)(=O)c2cc([N+](=O)[O-])ccc2Cl)CC1 | -19 | i | 0.1 | i | i | 15* | 158* | 0.37* | 118%* | 198%*
CC(C)CC(C(=O)NC1CCCC1)N(Cc1cccs1)C(=O)c1snc(C(N)=O)c1N (stereo unspecified) | -32 | i | -0.41 | i | i | i | . | . | . | .
Cc1ccc(C(=O)C(C(=O)/C=C/c2ccccc2)=C2SCCCS2)cc1 | -10 | i | -1.4 | i | i | i | . | . | . | .
Cc1ccc(S(=O)(=O)N2CC(O)C[C@H]2C(=O)OCC(=O)N2CCN(c3ccc(F)cc3)CC2)cc1C (stereo partly specified) | . | i | . | . | . | . | . | . | . | .
NC(=O)c1nsc(C(=O)N(CC(=O)NC2CCCC2)c2cccc(C(F)(F)F)c2)c1N | -12 | i | -0.63 | i | i | i | . | . | . | .
